Assay results taken from ChEMBL document CHEMBL1681736, “Towards more specific O6-methylguanine-DNA methyltransferase (MGMT) inactivators” (Bioorg Med Chem, 2011).

What was measured:
[1] = Solubility of the compound in phosphate buffer; assay type: physicochemical
Procedure, shortened: (§1)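 Solubility was assessed while setting up thermal denaturation experiments with salmon sperm DNA (68% A–T base-pair content). Each buffer (phosphate, MES, Tris) was tried alone and also mixed with DMSO or ethanol.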

[2] = Solubility of the compound in MES buffer; assay type: physicochemical; procedure, shortened: as §1
[3] = Solubility of the compound in Tris buffer; assay type: physicochemical; procedure, shortened: as §1
[4] = molecular target: T1, Methylated-DNA--protein-cysteine methyltransferase (Homo sapiens, UniProt P16455); assay: Inactivation of human O-6-methylguanine-DNA methyltransferase assessed as [3H]methylated protein formation by liquid scintillation counting in presence of [3H]methylated calf thymus DNA
T1 sequence (P16455 whole entry): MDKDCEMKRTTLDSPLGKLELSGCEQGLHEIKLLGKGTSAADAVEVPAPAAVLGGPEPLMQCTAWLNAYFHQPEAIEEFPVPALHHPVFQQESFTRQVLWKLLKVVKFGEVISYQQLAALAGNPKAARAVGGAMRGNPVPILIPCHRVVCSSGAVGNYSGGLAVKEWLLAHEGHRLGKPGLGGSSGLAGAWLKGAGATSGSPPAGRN

Compound	solubility [1]	solubility [2]	solubility [3]	IC50 [4] [µM]
Nc1ccc(Cc2ccc(Nc3nc(N)nc(OCc4cc(Br)cs4)c3[N+](=O)[O-])cc2)cc1	Insoluble	Insoluble	Insoluble	–
Nc1ccc(Nc2ccc(Nc3nc(N)nc(OCc4cc(Br)cs4)c3[N+](=O)[O-])cc2)cc1	Insoluble	Insoluble	Insoluble	–
Nc1ccc(Oc2ccc(Nc3nc(N)nc(OCc4cc(Br)cs4)c3[N+](=O)[O-])cc2)cc1	Insoluble	Insoluble	Insoluble	–
Nc1ccc(C(=O)c2ccc(Nc3nc(N)nc(OCc4cc(Br)cs4)c3[N+](=O)[O-])cc2)cc1	Insoluble	Insoluble	Insoluble	–
Nc1ccc(Cc2ccc(Nc3nc(N)nc(OCc4ccccc4)c3[N+](=O)[O-])cc2)cc1	Insoluble	Insoluble	Insoluble	–
Nc1ccc(Nc2ccc(Nc3nc(N)nc(OCc4ccccc4)c3[N+](=O)[O-])cc2)cc1	Insoluble	Insoluble	Insoluble	–
Nc1ccc(Oc2ccc(Nc3nc(N)nc(OCc4ccccc4)c3[N+](=O)[O-])cc2)cc1	Insoluble	Insoluble	Insoluble	> 600
Nc1ccc(C(=O)c2ccc(Nc3nc(N)nc(OCc4ccccc4)c3[N+](=O)[O-])cc2)cc1	Insoluble	Insoluble	Insoluble	> 600
Nc1nc(OCc2cc(Br)cs2)c2[nH]cnc2n1 [LOMEGUATRIB]	–	–	–	0.003
